Among the data in ChEMBL document CHEMBL1153004, “Bis-14-membered ring diketal diamines: synthesis and evaluation of their anti-HIV and anti-tumoral activities” (Eur J Med Chem, 2009) are IC50, CC50 and inhibition values, retold here.

Data set [1] relates to Human immunodeficiency virus 1. The data set can be described thus: Antiviral activity against HIV1 LAI in human CEM-SS cells assessed as inhibition of viral replication. Format: functional, organism-based. As to conditions: Human immunodeficiency virus 1, LAI. In outline: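 CEM-SS cells in RPMI 1640 with 10% FCS at 37 °C, 5% CO2, infected with HIV-1 LAI at 20 TCID50. After 30 min adsorption, cells were washed and resuspended at 10^5 cells/mL with serial compound dilutions. After 5 days, reverse transcriptase activity of released virus particles was measured. IC50 came from a median-effect plot; mean of 2 experiments.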

Data set [2] has as its system Human immunodeficiency virus 1. The data set can be described thus: Antiviral activity against HIV1 3B in human MT4 cells assessed as inhibition of viral replication. The settings on record: Human immunodeficiency virus 1, 3B. Type of data set: functional, organism-based. Put shortly:
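MT-4 cells in RPMI 1640 with 10% FCS at 37 °C, 5% CO2, infected with HIV-1 IIIB at 5 TCID50. After 30 min adsorption, cells were washed and resuspended at 10^5 cells/mL with serial compound dilutions. Inhibition of virus-induced cytopathogenicity was read after 5 days. IC50 came from a median-effect plot; mean of 2 experiments.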

Data set [3] in a line: Cytotoxicity against human MT4 cells by MTT assay. Type of data set: cell-based. Put shortly: (§1)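 Uninfected cells were incubated in parallel with a range of compound concentrations. Viability was read by MTT reduction to formazan, OD 540 nm. CC50 was calculated with the same median-effect program used for IC50. Mean of 2 separate experiments.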
Data set [4] in a line: Cytotoxicity against human CEM-SS cells by MTT assay. Type of data set: cell-based. In outline:
as §1

The test system of another data set is A549. As to the kind of experiment: Antiproliferative activity against human A549 cells at 10 uM after 3 hrs by MTS assay. Format: functional. The settings on record: A549, 3 h. Put shortly:
(§2)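 Medium was DMEM-Glutamax for KB and HepG2 and RPMI 1640 for the other lines, each with 10% FCS, at 37 °C, 5% CO2. Cells were seeded at 500–800 per well and left to adhere for 24 h. Compounds in DMSO were added at 10^-5 M final, with 3 h exposure. Readout was MTS absorbance versus control wells after blank subtraction; triplicate.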

In data set [5] the test system is HCT-116. The data set can be described thus: Antiproliferative activity against human HCT116 cells at 10 uM after 3 hrs by MTS assay. Format: functional. The settings on record: HCT-116, 3 h. In outline: as §2
The test system of data set [6] is KB. As to the kind of experiment: Antiproliferative activity against human KB cells at 10 uM after 3 hrs by MTS assay. Type of data set: functional. Put shortly: as §2
(Formazan colour is commonly taken as a measure of viable cells.)

Data set [7] relates to HL-60. As to the kind of experiment: Antiproliferative activity against human HL60 cells at 10 uM after 3 hrs by MTS assay. Type of data set: functional. The settings on record: HL-60, 3 h. In outline:
as §2

Another data set has as its system HepG2. The data set can be described thus: Antiproliferative activity against human HepG2 cells at 10 uM after 3 hrs by MTS assay. Format: functional. As to conditions: HepG2, 3 h. In outline: as §2
The subject of the next data set is SF-268. As to the kind of experiment: Antiproliferative activity against human SF268 cells at 10 uM after 3 hrs by MTS assay. Type of data set: functional. The settings on record: SF-268, 3 h. In outline: as §2
Data set [8] has as its system PC-3. The data set can be described thus: Antiproliferative activity against human PC3 cells at 10 uM after 3 hrs by MTS assay. Type of data set: functional. The settings on record: PC-3, 3 h. Put shortly: as §2
The test system of the next data set is SK-OV-3. The data set can be described thus: Antiproliferative activity against human SKOV3 cells at 10 uM after 3 hrs by MTS assay. As to conditions: SK-OV-3, 3 h. Type of data set: functional. In outline: as §2
In data set [9] the test system is MCF7. The data set can be described thus: Antiproliferative activity against human multidrug-resistant MCF7 cells at 10 uM after 3 hrs by MTS assay. Type of data set: functional. The settings on record: MCF7, 3 h. Put shortly:
as §2

Data set [10] has as its system MCF7. The data set can be described thus: Antiproliferative activity against human MCF7 cells at 10 uM after 3 hrs by MTS assay. Type of data set: functional. As to conditions: MCF7, 3 h. Put shortly:
as §2

Data set [11] concerns PC-3. As to the kind of experiment: Cytotoxicity against human PC3 cells after 3 hrs by MTS assay. As to conditions: PC-3, 3 h. Format: functional, cell-based. In outline:
as §2

Data set [12] has as its system HL-60. As to the kind of experiment: Cytotoxicity against human HL60 cells after 3 hrs by MTS assay. Type of data set: functional, cell-based. The settings on record: HL-60, 3 h. In outline: as §2
Data set [13] deals with HCT-116. As to the kind of experiment: Cytotoxicity against human HCT116 cells after 3 hrs by MTS assay. Format: functional, cell-based. The settings on record: HCT-116, 3 h. Put shortly: as §2
For data set [14], the system named is MCF7. The data set can be described thus: Cytotoxicity against human MCF7 cells after 3 hrs by MTS assay. Format: functional, cell-based. The settings on record: MCF7, 3 h. In outline: as §2
In data set [15] the test system is KB. The data set can be described thus: Cytotoxicity against human KB cells after 3 hrs by MTS assay. Type of data set: functional, cell-based. In outline:
as §2

Bounds are passed on as bounds.

`c1cc(CN2CCCNCCNCCCNCC2)ccc1CN1CCCNCCNCCCNCC1` [PLERIXAFOR]: the 50% inhibitory concentration (IC50) (commonly the concentration at which inhibition is half-maximal) in data set [1] was 0.32 µM; in data set [2] it was 0.41 µM. Also, the CC50 (as a rule, the concentration that lowers cell viability or growth by half) in data set [3] is 6.5 µM; in data set [4] it was above 5 µM.

As to `CO[C@@H]1CCN(Cc2ccc(CN3CC[C@@H](OC)OC[C@@H](c4ccccc4)NC(=O)C[C@@H](OC)OC[C@H]3c3ccccc3)cc2)[C@H](c2ccccc2)CO[C@H](OC)CC(=O)N[C@H](c2ccccc2)CO1`, the inhibition (as a rule, the drop in the measured response relative to a control, in per cent) at 10 µM was found to be 17% with A549; 21% in the data set with HCT-116 [5]; 12% in the data set with KB [6]; 31% in the data set on HL-60 [7]; 0% in the data set on HepG2; 14% with SF-268. Also, the inhibition at 10 µM in the data set with PC-3 [8] was determined as 15%; with SK-OV-3, 18%; in the data set with MCF7 [9] it was 8%; with MCF7 [10] it was 25%. In addition, the half-inhibitory concentration (IC50) in data set [1] and in [2] was above 10 µM throughout. For the same compound, the CC50 in data set [3] and in data set [4] was above 10 µM each time.

`CO[C@H]1CCN(Cc2ccc(CN3CCO[C@H](OC)CC(=O)NCCO[C@@H](OC)CC3)cc2)CCO[C@H](OC)CC(=O)NCCO1` (relative stereo): the inhibition at 10 µM in the data set on A549 came out at 0%; in the data set on HCT-116 [5] it was 7%; in the data set with KB [6], 0%; with HL-60 [7] it was 10%; in the data set on HepG2, 4%; in the data set on SF-268, 0%. Besides, the inhibition at 10 µM with PC-3 [8] turned out to be 0%; in the data set on SK-OV-3 it was 0%; in the data set on MCF7 [9], 2%; in the data set on MCF7 [10], 13%. Moreover, the concentration for half-maximal inhibition (IC50) in data set [1] and in data set [2] was above 100 µM throughout. In addition, the cytotoxic concentration (CC50) in data set [3] and in data set [4] was above 100 µM each time.

`CO[C@H]1CC(=O)N[C@H](c2ccccc2)CO[C@H](OC)CCN(Cc2ccc(CN3CC[C@@H](OC)OC[C@@H](c4ccccc4)NC(=O)C[C@H](OC)OC[C@H]3c3ccccc3)cc2)[C@H](c2ccccc2)CO1`: the IC50 with PC-3 [11] is 10 µM; in the data set with HL-60 [12], 10 µM; in data set [1], 8.65 µM; in data set [2] it was above 7.8 µM; in the data set with HCT-116 [13] it was 10 µM; with MCF7 [14], 10 µM. Further, inhibition in the data set with KB [15] was half-maximal at 10 µM (IC50). The inhibition at 10 µM in the data set on A549 was 33%; with HCT-116 [5], 47%; with KB [6] it was 47%; in the data set on HL-60 [7], 54%; with HepG2, 27%; with SF-268 it was 27%. For the same compound, the inhibition at 10 µM in the data set with PC-3 [8] came to 51%; in the data set on SK-OV-3 it was 38%; with MCF7 [9], 14%; in the data set on MCF7 [10] it was 45%. In addition, the CC50 in data set [3] is 7.8 µM; in data set [4], above 10 µM.
